Measured values taken from ChEMBL document CHEMBL1134691, “3-Phenyl-5-acyloxymethyl-2H,5H-furan-2-ones: synthesis and biological activity of a novel group of potential antifungal drugs” (2001).
Converted amounts (≈) assume the structure as drawn.

Columns and labels:
Pichia kudriavzevii [1] = assay: Inhibition of Candida krusei E28 growth for 48 hours in vitro.; assay type: functional
In short: (§1)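 NCCLS M27-A broth microdilution in RPMI 1640 with L-glutamine and 0.165 M MOPS, pH 7.0. Isolates kept on Sabouraud dextrose agar. Inoculum 5 × 10^3 cfu/mL final. Compounds were diluted in DMSO (≤2% final) and tested in 2-fold dilutions of 1000–0.24 µmol/L. Incubation at 35 °C, OD540 read at 24 and 48 h. MIC = 80% growth inhibition versus control; assays run twice in duplicate.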

Candida albicans [2] = assay: Inhibition of Candida albicans ATCC 44859 growth for 24 hours in vitro.; assay type: functional; details: Candida albicans, ATCC 44859, 24 h; read-out: MIC; in short: as §1
Trichosporon beigelii [3] = assay: Inhibition of Trichosporon beigelli 1188 for 48 hours in vitro.; assay type: functional; details: Trichosporon beigelii, 48 h; read-out: MIC
In short: (§2)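 Microdilution following NCCLS M27-A. Medium: RPMI 1640 with L-glutamine, 0.165 M MOPS, pH 7.0. Final inoculum 5 × 10^3 cfu/mL. Compounds dissolved in DMSO, final ≤2%, serially halved from 1000 to 0.24 µmol/L. Incubated at 35 °C and read at 24 and 48 h. MIC defined as 80% inhibition of control growth; run twice in duplicate.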

Candida albicans [4] = assay: Inhibition of Candida albicans ATCC 90028 for 48 hours in vitro.; assay type: functional; details: ATCC 90028, 48 h; in short: as §1
Aspergillus fumigatus [5] = assay: Inhibition of Aspergillus fumigatus 231 growth for 24 hours in vitro.; assay type: functional; details: Aspergillus fumigatus, 24 h; read-out: MIC
In short: (§3)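 Filamentous isolates tested by microdilution per NCCLS M27-A in RPMI 1640 plus L-glutamine, buffered with 0.165 M MOPS to pH 7.0. Final inoculum 5 × 10^3 cfu/mL. Compounds in DMSO (final ≤2%), 2-fold series over 1000–0.24 µmol/L. Plates held at 35 °C and read visually after 24 and 48 h. MIC taken as 80% inhibition of control growth; determined twice in duplicate.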

Nakaseomyces glabratus [6] = assay: Inhibition of Candida glabrata 20/I growth for 24 hours in vitro.; assay type: functional; details: Nakaseomyces glabratus, 24 h; read-out: MIC; in short: as §1
[7] = Inhibition of Trichophyton mentagrophytes 445 growth for 120 hours in vitro.; assay type: functional, Arthroderma benhamiae; details: Trichophyton benhamiae, 120 h; read-out: MIC
In short: (§4)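 Dermatophyte grown in MOPS-buffered (0.165 M, pH 7.0) RPMI 1640 containing L-glutamine, in an M27-A microdilution format. Inoculum 5 × 10^3 cfu/mL final. Compounds from DMSO stocks (≤2% final), 2-fold dilutions 1000–0.24 µmol/L. Incubated at 35 °C, growth judged visually at 72 and 120 h. MIC endpoint is 80% inhibition relative to control; measured twice in duplicate.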

Candida parapsilosis [8] = assay: Inhibition of Candida parapsilosis ATCC 22019 growth for 48 hours in vitro.; assay type: functional; details: Lodderomyces parapsilosis, ATCC 22019, 48 h; in short: as §1
Clavispora lusitaniae [9] = assay: Inhibition of Candida lusitaniae 2446/I growth for 24 hours in vitro.; assay type: functional; details: Clavispora lusitaniae, 24 h; read-out: MIC; in short: as §1
Candida tropicalis [10] = assay: Inhibition of Candida tropicalis 156 growth for 48 hours in vitro.; assay type: functional; in short: as §1
Trichosporon beigelii [11] = assay: Inhibition of Trichosporon beigelli 1188 for 24 hours in vitro.; assay type: functional; details: Trichosporon beigelii, 24 h; read-out: MIC; in short: as §2
Lichtheimia corymbifera [12] = assay: In vitro inhibition of Absidia corymbifera 272 growth for 24 hours.; assay type: functional; details: Lichtheimia corymbifera, 24 h; read-out: MIC; in short: as §3
Pichia kudriavzevii [13] = assay: Inhibition of Candida krusei E28 growth for 24 hours in vitro.; assay type: functional; in short: as §1
Clavispora lusitaniae [14] = assay: Inhibition of Candida lusitaniae 2446/I growth for 48 hours in vitro.; assay type: functional; details: Clavispora lusitaniae, 48 h; read-out: MIC; in short: as §1
Candida parapsilosis [15] = assay: Inhibition of Candida parapsilosis ATCC 22019 growth for 24 hours in vitro.; assay type: functional; details: Lodderomyces parapsilosis, ATCC 22019, 24 h; in short: as §1
[16] = Inhibition of Trichophyton mentagrophytes 445 growth for 72 hours in vitro.; assay type: functional, Arthroderma benhamiae; details: Trichophyton benhamiae, 72 h; read-out: MIC; in short: as §4
Aspergillus fumigatus [17] = assay: Inhibition of Aspergillus fumigatus 231 growth for 48 hours in vitro.; assay type: functional; details: Aspergillus fumigatus, 48 h; read-out: MIC; in short: as §3
Candida albicans [18] = assay: Inhibition of Candida albicans ATCC 90028 for 24 hours in vitro.; assay type: functional; details: ATCC 90028, 24 h; in short: as §1
Candida tropicalis [19] = assay: Inhibition of Candida tropicalis 156 growth for 24 hours in vitro.; assay type: functional; in short: as §1
Nakaseomyces glabratus [20] = assay: Inhibition of Candida glabrata 20/I growth for 48 hours in vitro.; assay type: functional; details: Nakaseomyces glabratus, 48 h; read-out: MIC; in short: as §1
Pichia kudriavzevii [21] = assay: Inhibition of Candida krusei ATCC 6258 growth for 24 hours in vitro.; assay type: functional; details: ATCC 6258, 24 h; in short: as §1
Pichia kudriavzevii [22] = assay: Inhibition of Candida krusei ATCC 6258 growth for 48 hours in vitro.; assay type: functional; details: ATCC 6258, 48 h; in short: as §1
Candida albicans [23] = assay: Inhibition of Candida albicans ATCC 44859 growth for 48 hours in vitro.; assay type: functional; details: Candida albicans, ATCC 44859, 48 h; read-out: MIC; in short: as §1
Lichtheimia corymbifera [24] = assay: In vitro inhibition of Absidia corymbifera 272 growth for 48 hours.; assay type: functional; details: Lichtheimia corymbifera, 48 h; read-out: MIC; in short: as §3
[25] = Candida albicans, read-out: MIC
[26] = Pichia kudriavzevii, read-out: MIC

| MIC (Candida albicans [2]) [µM] | MIC (Trichosporon beigelii [3]) [µM] | MIC (Aspergillus fumigatus [5]) [µM] | MIC (Nakaseomyces glabratus [6]) [µM] | MIC [7] [µM] | MIC (Clavispora lusitaniae [9]) [µM] | MIC (Trichosporon beigelii [11]) [µM] | MIC (Lichtheimia corymbifera [12]) [µM] | MIC (Clavispora lusitaniae [14]) [µM] | MIC [16] [µM] | MIC (Aspergillus fumigatus [17]) [µM] | MIC (Nakaseomyces glabratus [20]) [µM] | MIC (Candida albicans [23]) [µM] | MIC (Lichtheimia corymbifera [24]) [µM] | Structure (SMILES) | further results |
| --- | --- | --- | --- | --- | --- | --- | --- | --- | --- | --- | --- | --- | --- | --- | --- |
| 15.6 (≈ 3.44 µg/mL) | 1000 (≈ 220 µg/mL) | 125 (≈ 27.5 µg/mL) | 125 (≈ 27.5 µg/mL) | 62.5 (≈ 13.8 µg/mL) | 31.2 (≈ 6.88 µg/mL) | 500 (≈ 110 µg/mL) | 31.2 (≈ 6.88 µg/mL) | 125 (≈ 27.5 µg/mL) | 15.6 (≈ 3.44 µg/mL) | 500 (≈ 110 µg/mL) | 250 (≈ 55.1 µg/mL) | 62.5 (≈ 13.8 µg/mL) | 62.5 (≈ 13.8 µg/mL) | COc1ccc(C2=CC(CO)OC2=O)cc1 (stereo not drawn) | MIC (Pichia kudriavzevii [1]): 125 µM (≈ 27.5 µg/mL); MIC (Candida albicans [4]): 62.5 µM (≈ 13.8 µg/mL); MIC (Candida parapsilosis [8]): 500 µM (≈ 110 µg/mL); MIC (Candida tropicalis [10]): 250 µM (≈ 55.1 µg/mL); MIC (Pichia kudriavzevii [13]): 62.5 µM (≈ 13.8 µg/mL); MIC (Candida parapsilosis [15]): 250 µM (≈ 55.1 µg/mL); MIC (Candida albicans [18]): 31.2 µM (≈ 6.88 µg/mL); MIC (Candida tropicalis [19]): 125 µM (≈ 27.5 µg/mL); MIC (Pichia kudriavzevii [21]): 62.5 µM (≈ 13.8 µg/mL); MIC (Pichia kudriavzevii [22]): 125 µM (≈ 27.5 µg/mL) |
| 0.98 (≈ 0.298 µg/mL) | 62.5 (≈ 19 µg/mL) | 7.81 (≈ 2.38 µg/mL) | 31.2 (≈ 9.51 µg/mL) | 7.81 (≈ 2.38 µg/mL) | 31.2 (≈ 9.51 µg/mL) | 62.5 (≈ 19 µg/mL) | 62.5 (≈ 19 µg/mL) | 31.2 (≈ 9.51 µg/mL) | 7.81 (≈ 2.38 µg/mL) | 31.2 (≈ 9.51 µg/mL) | 31.2 (≈ 9.51 µg/mL) | 15.6 (≈ 4.76 µg/mL) | 125 (≈ 38 µg/mL) | COc1ccc(C2=CC(COC(=O)C(C)(C)C)OC2=O)cc1 (stereo not drawn) | MIC (Pichia kudriavzevii [1]; Pichia kudriavzevii, 48 h, read-out: MIC): 125 µM (≈ 38 µg/mL); MIC (Candida albicans [4]; [25]): 31.2 µM (≈ 9.51 µg/mL); MIC (Candida parapsilosis [8]; read-out: MIC): 62.5 µM (≈ 19 µg/mL); MIC (Candida tropicalis [10]; Candida tropicalis, 48 h, read-out: MIC): 62.5 µM (≈ 19 µg/mL); MIC (Pichia kudriavzevii [13]; Pichia kudriavzevii, 24 h, read-out: MIC): 62.5 µM (≈ 19 µg/mL); MIC (Candida parapsilosis [15]; read-out: MIC): 31.2 µM (≈ 9.51 µg/mL); MIC (Candida albicans [18]; [25]): 31.2 µM (≈ 9.51 µg/mL); MIC (Candida tropicalis [19]; Candida tropicalis, 24 h, read-out: MIC): 31.2 µM (≈ 9.51 µg/mL); MIC (Pichia kudriavzevii [21]; [26]): 62.5 µM (≈ 19 µg/mL); MIC (Pichia kudriavzevii [22]; [26]): 62.5 µM (≈ 19 µg/mL) |
